Test system: HEK-293T
Assay: Multiplex assay against HEK293T;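 on Population Tubulin-Different-Phenotype (%): share of the cells with healthy nuclei that show this phenotype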
Type: toxicity, cell-based
Details: human
Summary of the method: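 Live cells carried four stains from seeding: Hoechst33342, BioTracker Green Microtubule Cytoskeleton Dye, MitoTracker Red and Annexin V Alexa Fluor 680. They were imaged on a CQ1 microscope at 37°C and 5% CO2 after compound addition. Using CellPathfinder machine-learning gating, cells were split into Hoechst high-intensity objects or normal cells, normal cells into healthy, pyknosed or fragmented nuclei, and pyknosed cells into mitotic or apoptotic; tubulin, mitochondrial-mass and membrane-permeability phenotypes are per cents of healthy-nucleus cells.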

[1] = 12 h, 1 µM, compound concentration 1 uM, replicate 1
[2] = 12 h, 1 µM, compound concentration 1 uM, replicate 2
[3] = 12 h, 10 µM, compound concentration 10 uM, replicate 1
[4] = 12 h, 10 µM, compound concentration 10 uM, replicate 2
[5] = 24 h, 1 µM, compound concentration 1 uM, replicate 1
[6] = 24 h, 1 µM, compound concentration 1 uM, replicate 2
[7] = 24 h, 10 µM, compound concentration 10 uM, replicate 1
[8] = 24 h, 10 µM, compound concentration 10 uM, replicate 2
[9] = 48 h, 1 µM, compound concentration 1 uM, replicate 1
[10] = 48 h, 1 µM, compound concentration 1 uM, replicate 2
[11] = 48 h, 10 µM, compound concentration 10 uM, replicate 1
[12] = 48 h, 10 µM, compound concentration 10 uM, replicate 2

## CN(C)C(=O)C(CCN1CCC(O)(c2ccc(Cl)cc2)CC1)(c1ccccc1)c1ccccc1.Cl [LOPERAMIDE HYDROCHLORIDE]
[1]
  Population Apoptotic (%): 70%
  Population Fragmented Nuclei (%): 10%
  Population Healthy Nuclei (%): 37%
  Population Hoechst High Intensity Objects (%): 16%
  Population Membrane Permeable-Phenotype (%): 2%
  Population Mitochondria Different-Phenotype (%): 92%
  Population Mitotic Cells (%): 29%
  Population Normal (%): 83%
  Population Pyknosed Nuclei (%): 51%
  Population Tubulin-Different-Phenotype (%): 83%
  Total Cell Count: 254
[2]
  Population Apoptotic (%): 56%
  Population Fragmented Nuclei (%): 4%
  Population Healthy Nuclei (%): 30%
  Population Hoechst High Intensity Objects (%): 0%
  Population Membrane Permeable-Phenotype (%): 6%
  Population Mitochondria Different-Phenotype (%): 95%
  Population Mitotic Cells (%): 43%
  Population Normal (%): 99%
  Population Pyknosed Nuclei (%): 65%
  Population Tubulin-Different-Phenotype (%): 85%
  Total Cell Count: 208
[3]
  Population Apoptotic (%): 91%
  Population Fragmented Nuclei (%): 10%
  Population Healthy Nuclei (%): 7%
  Population Hoechst High Intensity Objects (%): 20%
  Population Membrane Permeable-Phenotype (%): 0%
  Population Mitochondria Different-Phenotype (%): 100%
  Population Mitotic Cells (%): 8%
  Population Normal (%): 79%
  Population Pyknosed Nuclei (%): 82%
  Population Tubulin-Different-Phenotype (%): 86%
  Total Cell Count: 258
[4]
  Population Apoptotic (%): 98%
  Population Fragmented Nuclei (%): 6%
  Population Hoechst High Intensity Objects (%): 15%
  Population Mitotic Cells (%): 1%
  Population Normal (%): 84%
  Population Pyknosed Nuclei (%): 86%
  Population Tubulin-Different-Phenotype (%): 70%
  Total Cell Count: 158
[5]
  Population Apoptotic (%): 73%
  Population Fragmented Nuclei (%): 11%
  Population Healthy Nuclei (%): 35%
  Population Hoechst High Intensity Objects (%): 16%
  Population Membrane Permeable-Phenotype (%): 1%
  Population Mitochondria Different-Phenotype (%): 90%
  Population Mitotic Cells (%): 26%
  Population Normal (%): 83%
  Population Pyknosed Nuclei (%): 53%
  Population Tubulin-Different-Phenotype (%): 80%
  Total Cell Count: 259
[6]
  Population Apoptotic (%): 65%
  Population Fragmented Nuclei (%): 3%
  Population Healthy Nuclei (%): 48%
  Population Hoechst High Intensity Objects (%): 0%
  Population Membrane Permeable-Phenotype (%): 3%
  Population Mitochondria Different-Phenotype (%): 94%
  Population Mitotic Cells (%): 34%
  Population Normal (%): 99%
  Population Pyknosed Nuclei (%): 47%
  Population Tubulin-Different-Phenotype (%): 89%
  Total Cell Count: 242
[7]
  Population Apoptotic (%): 88%
  Population Fragmented Nuclei (%): 16%
  Population Healthy Nuclei (%): 8%
  Population Hoechst High Intensity Objects (%): 23%
  Population Membrane Permeable-Phenotype (%): 0%
  Population Mitochondria Different-Phenotype (%): 100%
  Population Mitotic Cells (%): 11%
  Population Normal (%): 76%
  Population Pyknosed Nuclei (%): 75%
  Population Tubulin-Different-Phenotype (%): 73%
  Total Cell Count: 297
[8]
  Population Apoptotic (%): 96%
  Population Fragmented Nuclei (%): 7%
  Population Hoechst High Intensity Objects (%): 12%
  Population Mitochondria Different-Phenotype (%): 91%
  Population Mitotic Cells (%): 3%
  Population Normal (%): 87%
  Population Pyknosed Nuclei (%): 84%
  Population Tubulin-Different-Phenotype (%): 75%
  Total Cell Count: 162
[9]
  Population Apoptotic (%): 75%
  Population Fragmented Nuclei (%): 16%
  Population Healthy Nuclei (%): 45%
  Population Hoechst High Intensity Objects (%): 16%
  Population Membrane Permeable-Phenotype (%): 0%
  Population Mitochondria Different-Phenotype (%): 86%
  Population Mitotic Cells (%): 24%
  Population Normal (%): 83%
  Population Pyknosed Nuclei (%): 37%
  Population Tubulin-Different-Phenotype (%): 80%
  Total Cell Count: 322
[10]
  Population Apoptotic (%): 71%
  Population Fragmented Nuclei (%): 6%
  Population Healthy Nuclei (%): 69%
  Population Hoechst High Intensity Objects (%): 3%
  Population Membrane Permeable-Phenotype (%): 1%
  Population Mitochondria Different-Phenotype (%): 83%
  Population Mitotic Cells (%): 28%
  Population Normal (%): 96%
  Population Pyknosed Nuclei (%): 23%
  Population Tubulin-Different-Phenotype (%): 89%
  Total Cell Count: 305
[11]
  Population Apoptotic (%): 85%
  Population Fragmented Nuclei (%): 25%
  Population Healthy Nuclei (%): 0%
  Population Hoechst High Intensity Objects (%): 24%
  Population Membrane Permeable-Phenotype (%): 0%
  Population Mitochondria Different-Phenotype (%): 100%
  Population Mitotic Cells (%): 14%
  Population Normal (%): 75%
  Population Pyknosed Nuclei (%): 73%
  Population Tubulin-Different-Phenotype (%): 0%
  Total Cell Count: 315
[12]
  Population Apoptotic (%): 98%
  Population Fragmented Nuclei (%): 9%
  Population Healthy Nuclei (%): 7%
  Population Hoechst High Intensity Objects (%): 19%
  Population Mitochondria Different-Phenotype (%): 90%
  Population Mitotic Cells (%): 1%
  Population Normal (%): 80%
  Population Pyknosed Nuclei (%): 82%
  Population Tubulin-Different-Phenotype (%): 72%
  Total Cell Count: 181

## C=C1/C(=C\C=C2/CCC[C@]3(C)[C@@H]([C@H](C)/C=C/[C@H](C)C(C)C)CC[C@@H]23)C[C@@H](O)C[C@@H]1O [DOXERCALCIFEROL]
[1]
  Population Apoptotic (%): 53%
  Population Fragmented Nuclei (%): 17%
  Population Healthy Nuclei (%): 26%
  Population Hoechst High Intensity Objects (%): 23%
  Population Membrane Permeable-Phenotype (%): 3%
  Population Mitochondria Different-Phenotype (%): 78%
  Population Mitotic Cells (%): 46%
  Population Normal (%): 76%
  Population Pyknosed Nuclei (%): 55%
  Population Tubulin-Different-Phenotype (%): 12%
  Total Cell Count: 156
[2]
  Population Apoptotic (%): 10%
  Population Fragmented Nuclei (%): 7%
  Population Healthy Nuclei (%): 44%
  Population Hoechst High Intensity Objects (%): 2%
  Population Membrane Permeable-Phenotype (%): 4%
  Population Mitochondria Different-Phenotype (%): 11%
  Population Mitotic Cells (%): 89%
  Population Normal (%): 97%
  Population Pyknosed Nuclei (%): 48%
  Population Tubulin-Different-Phenotype (%): 11%
  Total Cell Count: 240
[3]
  Population Apoptotic (%): 50%
  Population Fragmented Nuclei (%): 15%
  Population Healthy Nuclei (%): 25%
  Population Hoechst High Intensity Objects (%): 16%
  Population Membrane Permeable-Phenotype (%): 2%
  Population Mitochondria Different-Phenotype (%): 71%
  Population Mitotic Cells (%): 49%
  Population Normal (%): 83%
  Population Pyknosed Nuclei (%): 59%
  Population Tubulin-Different-Phenotype (%): 34%
  Total Cell Count: 180
[4]
  Population Apoptotic (%): 13%
  Population Fragmented Nuclei (%): 7%
  Population Healthy Nuclei (%): 35%
  Population Hoechst High Intensity Objects (%): 3%
  Population Membrane Permeable-Phenotype (%): 6%
  Population Mitochondria Different-Phenotype (%): 20%
  Population Mitotic Cells (%): 86%
  Population Normal (%): 96%
  Population Pyknosed Nuclei (%): 56%
  Population Tubulin-Different-Phenotype (%): 23%
  Total Cell Count: 211
[5]
  Population Apoptotic (%): 52%
  Population Fragmented Nuclei (%): 22%
  Population Healthy Nuclei (%): 27%
  Population Hoechst High Intensity Objects (%): 23%
  Population Membrane Permeable-Phenotype (%): 0%
  Population Mitochondria Different-Phenotype (%): 63%
  Population Mitotic Cells (%): 47%
  Population Normal (%): 76%
  Population Pyknosed Nuclei (%): 50%
  Population Tubulin-Different-Phenotype (%): 30%
  Total Cell Count: 170
[6]
  Population Apoptotic (%): 10%
  Population Fragmented Nuclei (%): 7%
  Population Healthy Nuclei (%): 59%
  Population Hoechst High Intensity Objects (%): 3%
  Population Membrane Permeable-Phenotype (%): 9%
  Population Mitochondria Different-Phenotype (%): 5%
  Population Mitotic Cells (%): 89%
  Population Normal (%): 96%
  Population Pyknosed Nuclei (%): 32%
  Population Tubulin-Different-Phenotype (%): 12%
  Total Cell Count: 305
[7]
  Population Apoptotic (%): 39%
  Population Fragmented Nuclei (%): 20%
  Population Healthy Nuclei (%): 26%
  Population Hoechst High Intensity Objects (%): 18%
  Population Membrane Permeable-Phenotype (%): 7%
  Population Mitochondria Different-Phenotype (%): 78%
  Population Mitotic Cells (%): 60%
  Population Normal (%): 81%
  Population Pyknosed Nuclei (%): 52%
  Population Tubulin-Different-Phenotype (%): 58%
  Total Cell Count: 191
[8]
  Population Apoptotic (%): 25%
  Population Fragmented Nuclei (%): 9%
  Population Healthy Nuclei (%): 56%
  Population Hoechst High Intensity Objects (%): 1%
  Population Membrane Permeable-Phenotype (%): 10%
  Population Mitochondria Different-Phenotype (%): 7%
  Population Mitotic Cells (%): 74%
  Population Normal (%): 98%
  Population Pyknosed Nuclei (%): 34%
  Population Tubulin-Different-Phenotype (%): 37%
  Total Cell Count: 255
[9]
  Population Apoptotic (%): 46%
  Population Fragmented Nuclei (%): 19%
  Population Healthy Nuclei (%): 33%
  Population Hoechst High Intensity Objects (%): 16%
  Population Membrane Permeable-Phenotype (%): 0%
  Population Mitochondria Different-Phenotype (%): 34%
  Population Mitotic Cells (%): 53%
  Population Normal (%): 83%
  Population Pyknosed Nuclei (%): 47%
  Population Tubulin-Different-Phenotype (%): 36%
  Total Cell Count: 180
[10]
  Population Apoptotic (%): 9%
  Population Fragmented Nuclei (%): 7%
  Population Healthy Nuclei (%): 81%
  Population Hoechst High Intensity Objects (%): 3%
  Population Membrane Permeable-Phenotype (%): 4%
  Population Mitochondria Different-Phenotype (%): 2%
  Population Mitotic Cells (%): 90%
  Population Normal (%): 97%
  Population Pyknosed Nuclei (%): 11%
  Population Tubulin-Different-Phenotype (%): 14%
  Total Cell Count: 601
[11]
  Population Apoptotic (%): 42%
  Population Fragmented Nuclei (%): 23%
  Population Healthy Nuclei (%): 35%
  Population Hoechst High Intensity Objects (%): 17%
  Population Membrane Permeable-Phenotype (%): 5%
  Population Mitochondria Different-Phenotype (%): 35%
  Population Mitotic Cells (%): 57%
  Population Normal (%): 82%
  Population Pyknosed Nuclei (%): 40%
  Population Tubulin-Different-Phenotype (%): 33%
  Total Cell Count: 193
[12]
  Population Apoptotic (%): 22%
  Population Fragmented Nuclei (%): 9%
  Population Healthy Nuclei (%): 79%
  Population Hoechst High Intensity Objects (%): 2%
  Population Membrane Permeable-Phenotype (%): 6%
  Population Mitochondria Different-Phenotype (%): 4%
  Population Mitotic Cells (%): 77%
  Population Normal (%): 97%
  Population Pyknosed Nuclei (%): 11%
  Population Tubulin-Different-Phenotype (%): 24%
  Total Cell Count: 475

Source: ChEMBL document CHEMBL4689842, “EUbOPEN Chemogenomics Library wave 1” (2021)
